Measured values gathered from unrelated publications.
Each line is one published result; the experiments were not run side by side.
CA1: Carbonic anhydrase 1 (CA1, Homo sapiens, UniProt P00915)
gag-pol reverse transcriptase: Gag-Pol polyprotein, reverse transcriptase (gag-pol, Human immunodeficiency virus 1, UniProt P03366)
ACKR3: Atypical chemokine receptor 3 (ACKR3, Homo sapiens, UniProt P25106)
LATS1: Serine/threonine-protein kinase LATS1 (LATS1, Homo sapiens, UniProt O95835)
SLC18A2: Synaptic vesicular amine transporter (SLC18A2, Homo sapiens, UniProt Q05940)
CYP2C19: Cytochrome P450 2C19 (CYP2C19, Homo sapiens, UniProt P33261)
ERBB2: Receptor tyrosine-protein kinase erbB-2 (ERBB2, Homo sapiens, UniProt P04626)
UGT1A4: UDP-glucuronosyltransferase 1A4 (UGT1A4, Homo sapiens, UniProt P22310)
CA2: Carbonic anhydrase 2 (CA2, Homo sapiens, UniProt P00918)

| SMILES | target | assay | system | conditions | IC50 |
| --- | --- | --- | --- | --- | --- |
| CC[C@H]1OC(=O)[C@H](C)[C@@H](O[C@H]2C[C@@](C)(OC)[C@@H](O)[C@H](C)O2)[C@H](C)[C@@H](O[C@@H]2O[C@H](C)C[C@H](N(C)C)[C@H]2O)[C@](C)(O)C[C@@H](C)CN(C)[C@H](C)[C@@H](O)[C@]1(C)O | CA1 | enzyme activity, inhibitor, absorbance | – | pH 7.4 | 15 µM |
| C/C=C/CNc1c2c([nH]c(=O)c1C(=O)OCC)CCC2 | gag-pol reverse transcriptase | enzyme activity, inhibitor | – | – | > 100 µM |
| CC(C)(C)NC(=O)C1CCN(Cc2cccc(/N=N/c3ccccc3)c2)CC1 | ACKR3 | ligand displacement, BRET | – | – | 1 µM |
| Nc1ccc(S(=O)(=O)c2ccc(N)cc2)cc1 | CA1 | enzyme activity, inhibitor, absorbance | – | pH 7.4 | 17.1 µM |
| CNC(=O)c1ccccc1Nc1nc(Nc2ccc(N3CCNCC3)cc2)ncc1Cl | LATS1 | target engagement in cells, BRET | – | – | 0.301 µM |
| CN1CCN(CCCN2c3ccccc3Sc3ccc(Cl)cc32)CC1 | SLC18A2 | transporter uptake, inhibitor | – | – | 3.72 µM |
| CC(C)(C)NC(=O)C1CCN(Cc2cccc(/N=N/c3ccc(C(F)(F)F)cc3)c2)CC1 | ACKR3 | ligand displacement, BRET | – | – | > 10 µM |
| CCOC(=O)c1c(NCC(C)C)c2c([nH]c1=O)CCC2 | gag-pol reverse transcriptase | enzyme activity, inhibitor | – | – | 33.9 µM |
| OCCN1CCN(CCCN2c3ccccc3Sc3ccc(C(F)(F)F)cc32)CC1 | SLC18A2 | transporter uptake, inhibitor | – | – | 2.34 µM |
| OC1(c2ccc(-c3ccnc4[nH]cc(F)c34)cc2)CCNC1 (stereo not shown) | LATS1 | enzyme activity, inhibitor, radiometric | – | – | 0.011 µM |
| CC(C)(C)NC(=O)C1CCN(Cc2cccc(/N=N/c3ccccc3F)c2)CC1 | ACKR3 | ligand displacement, BRET | – | – | 1.26 µM |
| CCOC(=O)c1c(NCCC(C)C)c2c([nH]c1=O)CCC2 | gag-pol reverse transcriptase | enzyme activity, inhibitor | – | – | 88.7 µM |
| Cn1cnc([N+](=O)[O-])c1Sc1ncnc2nc[nH]c12 | CA1 | enzyme activity, inhibitor, absorbance | – | pH 7.4 | 18.4 µM |
| Fc1c[nH]c2nccc(-c3ccc(C4CCNCC4)cc3)c12 | LATS1 | enzyme activity, inhibitor, radiometric | – | – | 0.0088 µM |
| Cc1ccc(OCC(=O)N[C@@H](Cc2c[nH]c3ccccc23)C(=O)OC(C)C)cc1 | CYP2C19 | enzyme activity, inhibitor | human, liver microsomes | 30 min | 31.5 µM |
| CN(C)C(=O)c1cc2cnc(Nc3ccc(-c4ccc5c(=O)cc(N6CCOCC6)oc5c4)cc3)nc2n1C1CCCC1 | CYP2C19 | enzyme activity, inhibitor, fluorescence | – | pH 8 | 0.023 µM |
| OC1(c2ccc(-c3ccnc4[nH]cc(F)c34)cc2)CCNCC1 | LATS1 | target engagement in cells, BRET | – | – | 17.1 µM |
| O=C(CCCN1CC=C(n2c(=O)[nH]c3ccccc32)CC1)c1ccc(F)cc1 | SLC18A2 | transporter uptake, inhibitor, radiometric | – | cell membranes | 0.154 µM |
| CC1CNCCC1(O)c1ccc(-c2ccnc3[nH]cc(F)c23)cc1 (stereo not shown) | LATS1 | target engagement in cells, BRET | – | – | 2.21 µM |
| O=c1[nH]c(=O)n([C@H]2C[C@H](O)[C@@H](CO)O2)cc1/C=C/Br | CA1 | enzyme activity, inhibitor, absorbance | – | pH 7.4 | 12.4 µM |
| Clc1ccc2c(c1)C(N1CCNCC1)=Nc1ccccc1O2 | SLC18A2 | transporter uptake, inhibitor | – | – | 8.5 µM |
| COc1c(Cl)cccc1Nc1c(-c2ccncc2OC[C@@H]2COCCO2)[nH]c2c1C(=O)NCC2 | ERBB2 | enzyme activity, inhibitor, TR-FRET | – | – | < 0.0005 µM |
| C=C(C)[C@@H]1CC[C@]2(C(=O)O)CC[C@]3(C)[C@H](CC[C@@H]4[C@@]5(C)CC[C@H](O)C(C)(C)[C@@H]5CC[C@]43C)[C@@H]12 | UGT1A4 | enzyme activity, inhibitor | human, liver microsomes | – | 4.21 µM |

| SMILES | target | assay | system | conditions | IC50 |
| --- | --- | --- | --- | --- | --- |
| NC(=O)c1nnn(Cc2cc(Cl)c(C(=O)c3ccc(Cl)cc3)c(Cl)c2)c1N | Delta-type opioid receptor (OPRD1, Homo sapiens, UniProt P41143) | cAMP, antagonist | – | – | 1.09 µM |
| CCOC(=O)c1c(NCCO)c2c([nH]c1=O)CCC2 | gag-pol reverse transcriptase | enzyme activity, inhibitor | – | – | > 100 µM |
| O=C1CCc2ccc(OCCCCN3CCN(c4cccc(Cl)c4Cl)CC3)cc2N1 | SLC18A2 | transporter uptake, inhibitor, radiometric | – | cell membranes | 0.036 µM |
| CN1CCC(CNc2ccc3ncc(-c4cccc(OC(F)(F)F)c4)n3n2)CC1 | Alpha-2A adrenergic receptor (ADRA2A, Homo sapiens, UniProt P08913) | cAMP, antagonist | – | – | 5.17 µM |
| CCc1nn(CCCN2CCN(c3cccc(Cl)c3)CC2)c(=O)n1CCOc1ccccc1 | SLC18A2 | transporter uptake, inhibitor | – | – | 0.667 µM |
| Cc1cc2c(cc1C)N[C@H](c1ccccc1)[C@@H](O)C(=O)N2 | ERBB2 | enzyme activity, inhibitor, ELISA | – | – | 0.023 µM |
| CCOC(=O)c1c(NCCCO)c2c([nH]c1=O)CCC2 | gag-pol reverse transcriptase | enzyme activity, inhibitor | – | – | > 100 µM |
| CC(C)(C(=O)O)c1ccc(C(O)CCCN2CCC(C(O)(c3ccccc3)c3ccccc3)CC2)cc1 (stereo not shown) | CA2 | enzyme activity, inhibitor, absorbance | – | pH 7.4 | 28.4 µM |
| C=CCc1ccccc1OCC(O)CNC(C)C (stereo not shown) | SLC18A2 | transporter uptake, inhibitor | – | – | 7.7 µM |
| COc1ccnc(C[S+]([O-])c2nc3ccc(OC(F)F)cc3[nH]2)c1OC (stereo not shown) | CA2 | enzyme activity, inhibitor, absorbance | – | pH 7.4 | 13.8 µM |
| C[C@@H]1CC[C@@]2(OC1)O[C@H]1C[C@H]3[C@@H]4CC[C@H]5C[C@@H](O)CC[C@]5(C)[C@H]4CC(=O)[C@]3(C)[C@H]1[C@@H]2C | UGT1A4 | enzyme activity, inhibitor | human, liver microsomes | – | 2.23 µM |
| CCOCCn1c(C2CCN(CCc3ccc(C(C)(C)C(=O)O)cc3)CC2)nc2ccccc21 | CA2 | enzyme activity, inhibitor, absorbance | – | pH 7.4 | 13.4 µM |
| OCc1ccc(-c2nn(Cc3ccccc3)c3ccccc23)o1 | CYP2C19 | enzyme activity, inhibitor | human, liver microsomes | – | 3.3 µM |
| OC1(c2ccc(-c3ccnc4[nH]cc(F)c34)cc2)CCCNCC1 (stereo not shown) | LATS1 | enzyme activity, inhibitor, radiometric | – | – | 0.017 µM |
| CCOC(=O)c1c(NCCCN)c2c([nH]c1=O)CCC2 | gag-pol reverse transcriptase | enzyme activity, inhibitor | – | – | > 100 µM |
| COc1cc(C)c(/C=C/C(C)=C/C=C/C(C)=C/C(=O)O)c(C)c1C | CA1 | enzyme activity, inhibitor, absorbance | – | pH 7.4 | 11.3 µM |
| Cc1cc(-c2ccnc3[nH]cc(F)c23)cc(F)c1[C@@]1(O)[C@H](C)CNC[C@@H]1C | LATS1 | target engagement in cells, BRET | – | – | 0.027 µM |
| NC(=O)N1c2ccccc2C=Cc2ccccc21 | Sodium channel protein type 2 subunit alpha (SCN2A, Homo sapiens, UniProt Q99250) | ion current, inhibitor, patch clamp | – | – | > 300 µM |
| Cc1ccc(C(=O)Nc2ccc(CN3CCN(C)CC3)c(C(F)(F)F)c2)cc1C#Cc1cnc2cccnn12 | SLC18A2 | transporter uptake, inhibitor, radiometric | – | cell membranes | 0.7 µM |
| CCCCCNc1c2c([nH]c(=O)c1C(=O)OCC)CCC2 | gag-pol reverse transcriptase | enzyme activity, inhibitor | – | – | > 100 µM |
| OC1CCN(c2ccc(/C=N/NC(=S)Nc3ccc(Cl)cc3)cc2)CC1 | CA2 | enzyme activity, inhibitor, absorbance | – | – | 0.378 µM |
| CCCNc1c2c([nH]c(=O)c1C(=O)OCC)CCC2 | gag-pol reverse transcriptase | enzyme activity, inhibitor | – | – | 76.4 µM |
| C[C@@H]1CNC[C@H](C)[C@@]1(O)c1ccc(-c2ccnc3[nH]cc(F)c23)cc1 | LATS1 | target engagement in cells, BRET | – | – | 0.518 µM |
